# ChEMBL document CHEMBL3745600, “2-Amino-thiophene derivatives present antileishmanial activity mediated by apoptosis and immunomodulation in vitro” (Eur J Med Chem, 2015)
# Activity calls are given as the source filed them. The rule behind the calls is not given here.
# How the values were obtained:
# [1] = Selectivity index, ratio of HC50 for human RBC to IC50 for axenic amastigotes of Leishmania amazonensis IFLA/BR/67/PH8
# In short: (§1)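 Promastigote values came from haemocytometer counts after 72 h at 25°C. Axenic amastigote values came from MTT readings after 24 h at 32°C, using amastigotes differentiated at pH 4.6. All 50% values were obtained by probit regression.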
# [2] = test system: Leishmania amazonensis; assay: Antileishmanial activity against axenic amastigotes of Leishmania amazonensis IFLA/BR/67/PH8 infected in Swiss mouse peritoneal macrophages assessed as reduction of survival rate at 300 mg/L after 72 hrs by light microscopy analysis; format: functional, organism-based
# In short: (§2)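 Peritoneal macrophages were plated on glass coverslips at 1 x 10^6 cells/mL in supplemented RPMI 1640 and allowed to adhere for 2 h at 34°C, 5% CO₂. They were infected for 3 h with stationary-phase promastigotes at 10 parasites per macrophage, washed with PBS, then exposed to compound for 24 or 72 h. Coverslips were fixed and Panoptic-stained, and 300 macrophages per coverslip were counted by light microscopy. EC50 was derived by probit regression.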
# [3] = Selectivity index, ratio of CC50 for Swiss mouse peritoneal macrophages to EC50 for axenic amastigotes of Leishmania amazonensis IFLA/BR/67/PH8; in short: as §1
# [4] = Selectivity index, ratio of CC50 for Swiss mouse peritoneal macrophages to IC50 for promastigotes of Leishmania amazonensis IFLA/BR/67/PH8; format: functional; in short: as §1
# [5] = test system: Leishmania amazonensis; assay: Antileishmanial activity against axenic amastigotes of Leishmania amazonensis IFLA/BR/67/PH8 infected in Swiss mouse peritoneal macrophages assessed as reduction of survival rate at 50 to 300 mg/L after 24 hrs by light microscopy analysis; format: functional, organism-based; in short: as §2
# [6] = Selectivity index, ratio of HC50 for human RBC to IC50 for promastigotes of Leishmania amazonensis IFLA/BR/67/PH8; in short: as §1
# [7] = test system: Leishmania amazonensis; assay: Antileishmanial activity against promastigotes of Leishmania amazonensis IFLA/BR/67/PH8 assessed as induction of late apoptosis using Annexin-V/PI staining at IC50 after 4 hrs by flow cytometry (reference value: 12.05%); format: functional
# [8] = Cytotoxicity against Swiss mouse peritoneal macrophages after 24 hrs by MTT assay; format: cell-based, Peritoneal macrophage cell
# In short: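 Macrophages were collected from Swiss mice 5 days after thioglycollate (3%) elicitation. About 1 x 10^6 cells per well were incubated in RPMI 1640 with 10% heat-inactivated FBS and compound for 24 h at 37°C, 5% CO₂. MTT was added for 4 h, followed by 10% SDS, and absorbance was read at 540 nm. CC50 was obtained by probit regression.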
# [9] = test system: Peritoneal macrophage cell; assay: Immunomodulatory activity in Swiss mouse peritoneal macrophages infected with promastigotes form of Leishmania amazonensis IFLA/BR/67/PH8 assessed as increase of IL-10 production at 6.25 to 25 uM after 72 hrs by sandwich ELISA; format: functional, cell-based
# In short: (§3)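 Supernatants came from infected macrophages treated for 72 h at 37°C, 5% CO₂. TNF-α, IL-12 and IL-10 were measured by sandwich ELISA at 450 nm against murine recombinant cytokine standards. NO was estimated as nitrite by the Griess reaction at 540 nm against a sodium nitrite standard. LPS (10 mg/L) served as positive control. Three experiments were run in triplicate.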
# [10] = test system: Peritoneal macrophage cell; assay: Immunomodulatory activity in Swiss mouse peritoneal macrophages infected with promastigotes form of Leishmania amazonensis IFLA/BR/67/PH8 assessed as increase of IL-12 production at 6.25 to 25 uM after 72 hrs by sandwich ELISA; format: functional, cell-based; in short: as §3
# [11] = Ratio of compound CC50 to meglumine antimoniate CC50 for Swiss mouse peritoneal macrophages; format: ADME, cell-based, Peritoneal macrophage cell
# [12] = test system: Leishmania amazonensis; assay: Antileishmanial activity against promastigotes of Leishmania amazonensis IFLA/BR/67/PH8 assessed as induction of early apoptosis using Annexin-V staining at 4 times IC50 after 4 hrs by flow cytometry (reference value: 8.3%); format: functional
# [13] = Ratio of compound HC50 to meglumine antimoniate HC50 for human RBC; format: ADME, cell-based; conditions: erythrocyte
# [14] = test system: Leishmania amazonensis; assay: Antileishmanial activity against promastigotes of Leishmania amazonensis IFLA/BR/67/PH8 assessed as induction of late apoptosis using Annexin-V/PI staining at 4 times IC50 after 4 hrs by flow cytometry (reference value: 12.05%); format: functional
# [15] = test system: Leishmania amazonensis; assay: Antileishmanial activity against promastigotes of Leishmania amazonensis IFLA/BR/67/PH8 assessed as induction of necrosis using Annexin-V-FITC/PI staining at 2 times IC50 after 4 hrs by flow cytometry (reference value: 2.6%); format: functional
# [16] = test system: Leishmania amazonensis; assay: Antileishmanial activity against promastigotes of Leishmania amazonensis IFLA/BR/67/PH8 assessed as induction of DNA fragmentation at 1 to 4 times IC50 after 24 hrs by agarose gel electrophoresis; format: functional, organism-based
# In short: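 Genomic DNA was extracted with phenol/chloroform and run on agarose with GelRed (1:500) for 1 h at […]. Fragmentation was viewed under UV as a qualitative read-out.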
# [17] = test system: Peritoneal macrophage cell; assay: Immunomodulatory activity in Swiss mouse peritoneal macrophages infected with promastigotes form of Leishmania amazonensis IFLA/BR/67/PH8 assessed as increase of TNFalpha production at 6.25 to 25 uM after 72 hrs by sandwich ELISA; format: functional, cell-based; in short: as §3
# [18] = Toxicity in human RBC assessed as induction of hemolytic activity after 1 hr by spectrometer analysis; format: cell-based, Erythrocyte; conditions: red blood cells (RBC)
# In short: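 A 5% suspension of human erythrocytes in PBS was mixed 4:1 with serial compound dilutions and incubated 1 h at 37°C. The reaction was stopped with PBS (pH 7.2) and spun 10 min at 1000 x g, and supernatant absorbance was read at 540 nm. Haemolysis was expressed relative to a drug-free blank and to water-induced total lysis. HC50 was obtained by probit regression.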
# [19] = test system: Leishmania amazonensis; assay: Antileishmanial activity against promastigotes of Leishmania amazonensis IFLA/BR/67/PH8 assessed as induction of necrosis using Annexin-V-FITC/PI staining at IC50 after 4 hrs by flow cytometry (reference value: 2.6%); format: functional
# [20] = test system: Leishmania amazonensis; assay: Antileishmanial activity against promastigotes of Leishmania amazonensis IFLA/BR/67/PH8 assessed as induction of early apoptosis using Annexin-V staining at 2 times IC50 after 4 hrs by flow cytometry (reference value: 8.3%); format: functional
# [21] = test system: Leishmania amazonensis; assay: Antileishmanial activity against promastigotes of Leishmania amazonensis IFLA/BR/67/PH8 assessed as viable cells using Annexin-V staining at IC50 after 4 hrs by flow cytometry (reference value: 77%); format: functional
# [22] = test system: Leishmania amazonensis; assay: Antileishmanial activity against promastigotes of Leishmania amazonensis IFLA/BR/67/PH8 assessed as induction of late apoptosis using Annexin-V/PI staining at 2 times IC50 after 4 hrs by flow cytometry (reference value: 12.05%); format: functional
# [23] = test system: Leishmania amazonensis; assay: Antileishmanial activity against promastigotes of Leishmania amazonensis IFLA/BR/67/PH8 assessed as induction of necrosis using Annexin-V-FITC/PI staining at 4 times IC50 after 4 hrs by flow cytometry (reference value: 2.6%); format: functional
# [24] = test system: Leishmania amazonensis; assay: Antileishmanial activity against promastigotes of Leishmania amazonensis IFLA/BR/67/PH8 assessed as viable cells using Annexin-V staining at 4 times IC50 after 4 hrs by flow cytometry (reference value: 77%); format: functional
# [25] = test system: Leishmania amazonensis; assay: Antileishmanial activity against axenic amastigotes of Leishmania amazonensis IFLA/BR/67/PH8 infected in Swiss mouse peritoneal macrophages assessed as reduction of survival rate after 24 hrs by light microscopy analysis; format: functional, organism-based; in short: as §2
# [26] = test system: Leishmania amazonensis; assay: Antileishmanial activity against promastigotes of Leishmania amazonensis IFLA/BR/67/PH8 assessed as induction of early apoptosis using Annexin-V staining at IC50 after 4 hrs by flow cytometry (reference value: 8.3%); format: functional
# [27] = test system: Leishmania amazonensis; assay: Antileishmanial activity against promastigotes of Leishmania amazonensis IFLA/BR/67/PH8 after 72 hrs by Neubauer haemocytometer counting; conditions: IFLA/BR/67/PH8, 72 h
# [28] = test system: Leishmania amazonensis; assay: Antileishmanial activity against axenic amastigotes of Leishmania amazonensis IFLA/BR/67/PH8 after 24 hrs by MTT assay; conditions: IFLA/BR/67/PH8, 24 h
# [29] = test system: Leishmania amazonensis; assay: Antileishmanial activity against axenic amastigotes of Leishmania amazonensis IFLA/BR/67/PH8 infected in Swiss mouse peritoneal macrophages assessed as reduction of survival rate after 72 hrs by light microscopy analysis; format: functional, organism-based; in short: as §2
compound,measurement,setting,value
Meglumine antimoniate,Selectivity Index,[1],0.42
same,Activity,[2],Active
same,Ratio CC50/EC50,[3],1.01
same,Ratio CC50/IC50,[4],0.04
same,Activity,[5],inactive
same,Selectivity Index,[6],0.016
N#Cc1c(/N=C/c2cc3cc(Br)ccc3[nH]2)sc2c1CCCC2,Activity,[7],12.5%
same,Selectivity Index,[1],> 43.2
same,CC50 at 24 h,[8],113 µM
same,Activity,[9],inactive
same,Ratio CC50/EC50,[3],6.12
same,Activity,[10],Active
same,selectivity ratio,[11],840
same,Activity,[12],5.03%
same,Ratio,[13],> 14800
same,Activity,[14],27.2%
same,Activity,[15],21.7%
same,Activity,[16],Active
same,Activity,[17],Active
same,HC50 at 1 h,[18],> 800 µM
same,Activity,[19],3.5%
same,Activity,[20],5.2%
same,Activity,[21],76.7%
same,Activity,[22],28.5%
same,Ratio CC50/IC50,[4],33.6
same,Selectivity Index,[6],> 237
same,Activity,[23],51.9%
same,Activity,[24],15.8%
same,Activity,[25],Dose-dependent effect
same,Activity,[26],7.1%
same,IC50,[27],3.37 µM
same,EC50,[28],18.5 µM
same,Activity,[29],Dose-dependent effect
